Screening results deposited in PubChem by Broad Institute.
Rows were chosen to be rich in hits. Some 3% of all compounds tested hit in one or more screens of this group.
MITF act: activators of MITF-driven TRPM1 promoter reporter, primary screen, cell-based, SK-MEL-5, luciferase, single point; SK-MEL-5 TRPM1-promoter luciferase, 24 h; % of positive control, neutral wells = 0; activation, % at 12.5 µM; 300,000 tested, 0.75% active; AID 588334, 2011;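 active means mean activation of at least 80% with every replicate also reaching 80%; inconclusive means mean reaches 80% but some replicate falls short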;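 further: 0% = neutral control wells and 100% = parthenolide positive control wells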
NSD2 inh: NSD2 histone methyltransferase inhibitors, primary screen, biochemical, AlphaScreen, single concentration, set 2; AID 743445, 2014; 310,000 tested, 0.54% active; NSD2 peptide methylation, 120 min; inhibition, % at 12.5 µM; Histone-lysine N-methyltransferase NSD2 (Homo sapiens), O96028; in the data active means inhibition above about 50%
esBAF inh: Bmi1 luciferase reporter increase in mESCs, primary screen, esBAF inhibitor project, mouse ES cells, Bmi1 luciferase knock-in, single point; 24 h; 100% = twice the neutral-well signal; reporter increase, % at 12.5 µM; 350,000 tested, 2% active; AID 602393, 2012; in the data active means activation above about 40%; inconclusive means no clear call, values can overlap the other calls;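 further: 0% = median of the plate's neutral control wells and 100% = double that signal; a rise in the Bmi1 reporter signal indicates esBAF inhibition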
Wnt bcat act: Wnt/beta-catenin pathway activators, primary screen, cell-based, plate reader, single point | AID 743398, 2014 | activation, % at 9.35 µM | Wnt/beta-catenin reporter cell assay, activator | 300,000 tested, 1.2% active; in the data active means activation above about 30%, passing the limit was not always enough; inconclusive means no clear call, values can overlap the other calls;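 further: 0% = neutral control wells and 100% = positive control wells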
Casp6 inh: human caspase-6 inhibitors, primary screen, biochemical, VEID-R110 fluorescence, single point, set 2 | 350,000 tested, 0.53% active | purified caspase-6, Z-VEID-R110 cleavage fluorescence | P55212 | AID 686996, 2013 | inhibition, % at 12.5 µM;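 active means mean inhibition across replicates at least about 35%, with every replicate also reaching that limit, limit read from the data; inconclusive means only one of the two criteria met; inactive means neither criterion met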;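 further: 0% = median of neutral control wells and 100% = no fluorescence left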
Target sequence (P55212 24-179 limits assumed): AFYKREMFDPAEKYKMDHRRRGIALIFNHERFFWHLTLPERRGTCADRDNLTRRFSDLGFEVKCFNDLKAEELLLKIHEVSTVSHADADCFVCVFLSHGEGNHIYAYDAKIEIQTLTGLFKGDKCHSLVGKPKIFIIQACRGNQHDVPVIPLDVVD
Target sequence (P55212 194-293 limits assumed): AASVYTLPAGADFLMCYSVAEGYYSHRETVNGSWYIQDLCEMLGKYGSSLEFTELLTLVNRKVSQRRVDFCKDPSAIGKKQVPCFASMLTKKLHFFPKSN
Xi reactivation: activators of inactive X chromosome reactivation, primary screen, imaging, XiGFP fibroblasts, GFP high-content imaging, set 2 | XiGFP mouse fibroblasts, % GFP-positive cells imaging, 3 d; cells co-treated with 5-aza-dC sensitizer; scaled so ellipticine positive control = 100% | 360,000 tested, 0.055% active | AID 743238, 2013 | activation, % at 7.58 µM;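 active means mean normalized replicate activation at least 10% and every replicate at or above 10%; inconclusive means only one of the two criteria met; inactive means mean below 10% and not all replicates reach 10%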;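 further: 0% = median of on-plate neutral control wells and 100% = ellipticine 6 µM median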
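Assay system: SV40-immortalized XiGFP fibroblast cells, line 68-5-11; buffer or medium: DMEM plus 5-aza-dC sensitizer; compound: one concentration, pinned; timing: compounds 3 days, fix/stain 15 min at room temperature; benchmarks: positive control ellipticine, 6 µM final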
* marks the source's active call; other numbers are inactive results; u = inconclusive; x = not tested or not shown.

SMILES	MITF act	NSD2 inh	esBAF inh	Wnt bcat act	Casp6 inh	Xi reactivation
COc1cccc(S(=O)(=O)N[C@@H]2C=C[C@H](CC(=O)NCc3ccc(F)cc3)O[C@@H]2CO)c1	x	x	-6	x	-3	1
CO[C@@H]1CN(C)C(=O)c2ccc(NC(=O)c3cnccn3)cc2OC[C@H](C)N(CC2CC2)C[C@@H]1C	x	x	x	x	0	0
Cc1ccc(SC2=C(N(C)C)C(=O)c3ccccc3C2=O)cc1	x	93*	x	8	8	0
C/C=C/c1ccc([C@H]2[C@@H](CO)N(S(C)(=O)=O)[C@H]2CN(CC)C(C)=O)cc1	x	x	x	x	-5	0
O=C(NN=C1CCCC1)c1n[nH]c2c1CCC2	21	-2	x	2	59*	0
O=c1cc(-c2ccc(O)cc2)oc2cc(O)c(C3OC(CO)C(O)C(O)C3O)c(O)c12 (stereo not drawn)	x	x	-1	-1	37*	x
c1ccc(-c2csc(-c3ccncc3)n2)cc1	33	-3	27	13	2	x
COc1cccc2c(=O)c(C(=O)NCCc3ccccc3)c[nH]c12	x	1	55*	12	3	0
COc1ccc(/C=C/C(=O)Nc2ccccc2F)cc1S(=O)(=O)N1CCOCC1	21	-3	18	-3	-1	0
O=C(NC1CCCC1)c1n[nH]c2ccccc12	66	-1	53*	8	-3	0
CCC(=O)Nc1ccc(C(=O)COC(=O)c2nc3nccc(C)n3n2)cc1	7	7	-4	-7	69*	0
OCc1ccccc1-c1nc(NCc2ccccc2)nc2ccsc12	x	-1	-3	-1	42*	0
COC(=O)c1ccc(CSc2nc(N)cc(N)n2)cc1	32	3	52*	x	3	x
CCOC(=O)C1=C(C)N=c2s/c(=C/c3ccc(OCC(=O)O)cc3)c(=O)n2C1c1cc(OC)c(OC)c(OC)c1 (stereo not drawn)	-1	10	1	0	3	1
CCN(C[C@H]1[C@H](c2ccccc2)[C@@H](CO)N1S(C)(=O)=O)C(=O)C1CCC1	x	x	7	x	x	0
COc1cccc(OC)c1C(=O)Oc1ccc2c(C)cc(=O)oc2c1	x	4	x	x	x	x
Nc1ccccc1SC1CC(=O)N(c2ccc3c(c2)OCCO3)C1=O (stereo not drawn)	x	0	x	35*	2	0
c1ccc(CCc2nc(-c3ccccc3)no2)cc1	71	-2	46*	1	x	x
O=C(NCC1CCCCC1)[C@@H]1[C@@H](CO)[C@@H]2Cn3c(cccc3=O)[C@H]1N2C(=O)c1cccnc1	x	x	-3	x	x	1
CCN1c2ccccc2N(C)C1(C)c1ccccc1 (stereo not drawn)	-61	63*	x	x	x	x
FC(F)(F)c1cccc(-c2cc3nc(NCCOc4ccccc4)ccn3n2)c1	x	-1	34	6	0	0
O=C(Nc1ccc(Br)cc1)Nc1ccccc1Cl	82*	-1	u	31*	-4	0
CCN(CC)C1=CC2=CC(=C(C#N)C#N)CCC2CC1 (stereo not drawn)	-6	x	x	1	-3	82*
CC1(C)N([O-])c2cc([N+](=O)[O-])ccc2[N+]1=O	x	85*	x	7	38*	0
C=CCn1c(SCC(C)=O)nc2scc(-c3ccco3)c2c1=O	12	0	8	0	9	0
SMILES	MITF act	NSD2 inh	esBAF inh	Wnt bcat act	Casp6 inh	Xi reactivation
Cc1cc(NC2=CC(=O)C(=O)c3ccccc32)no1	-84	-1	x	1	48*	0
Cc1ccccc1-c1ccc([C@H]2[C@H](CO)N3C(=O)CN(C(=O)Cc4ccccn4)C[C@@H]23)cc1	x	x	x	x	0	0
O=C(Nc1ccccc1)C1CC2CCC1C2 (stereo not drawn)	-10	-8	2	-1	2	3
Cc1cc(/C=C(\C#N)C(=O)NCc2cccs2)c(C)n1-c1ccccc1F	65	-4	39	52*	x	x
Cc1ccc(Nc2ccc(N)cc2S(=O)(=O)O)cc1	-9	15	-5	-2	62*	0
COc1cccc(NC(=O)Nc2ccncc2)c1	3	-3	x	1	x	0
Cc1ccccc1NC(=O)C(=O)c1cn(C)c2ccccc12	41	7	56*	2	3	0
Cc1nc2ccc(NC(=O)c3cncc(Br)c3)cc2s1	92*	16	6	18	2	x
